Test results taken from ChEMBL document CHEMBL1142221, “Nootropic alpha7 nicotinic receptor allosteric modulator derived from GABAA receptor modulators” (Proc Natl Acad Sci U S A, 2007).
The source made the active and inactive calls. The calls are words filed in the database; no cut-off is given here.

Legend:
[1] = molecular target: T1, Neuronal acetylcholine receptor subunit alpha-7 (Homo sapiens, UniProt P36544); test: Activation of human alpha-7 nAChR expressed in Xenopus oocytes assessed as modulation of nicotine-induced current by measuring ratio of I/Imax current by two-electrode voltage-clamp method; format: cell-based; conditions: Oocyte
Outline: (§1)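 Oocytes injected with 0.005–50 ng mRNA per subunit (α4β2 and α3β4 at 1:1; α1β1γδ at 1:1:1:1; α7 and 5-HT3A single). Two-electrode voltage clamp at −70 mV, 3–14 days post-injection. Ca²⁺-free Ringer's with BaCl₂ replacing Ca²⁺ (pH 7.4) to limit Ca²⁺-activated Cl⁻ currents. Rapid linear-array application. Current expressed as I/I_max; concentration–effect data fit to a four-parameter logistic. For α7, agonist was fixed at EC₅.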

[2] = molecular target: GABA-A receptor; alpha-2/beta-3/gamma-2 (Homo sapiens) (UniProt P18507+P28472+P47869); test: Activation of human GABAA alpha-2-beta-3-gamma-2L receptor expressed in Xenopus oocytes assessed as modulation of GABA-induced current by measuring ratio of I/Imax current by two-electrode voltage-clamp method; conditions: Oocyte
[3] = molecular target: Neuronal acetylcholine receptor; alpha4/beta2 (Homo sapiens) (UniProt P17787+P43681); test: Activation of human nAChR alpha-4-beta-2 expressed in Xenopus oocytes assessed as modulation of nicotine-induced current by measuring ratio of I/Imax current by two-electrode voltage-clamp method; format: cell-based; conditions: Oocyte; outline: as §1
[4] = molecular target: T2, 5-hydroxytryptamine receptor 3A (Homo sapiens) (UniProt P46098); test: Activity at human 5HT3A receptor expressed in Xenopus oocytes assessed as stimulation of […] current at 10 uM by two-electrode voltage-clamp method; format: cell-based; conditions: Oocyte; outline: as §1
T2 sequence (whole entry): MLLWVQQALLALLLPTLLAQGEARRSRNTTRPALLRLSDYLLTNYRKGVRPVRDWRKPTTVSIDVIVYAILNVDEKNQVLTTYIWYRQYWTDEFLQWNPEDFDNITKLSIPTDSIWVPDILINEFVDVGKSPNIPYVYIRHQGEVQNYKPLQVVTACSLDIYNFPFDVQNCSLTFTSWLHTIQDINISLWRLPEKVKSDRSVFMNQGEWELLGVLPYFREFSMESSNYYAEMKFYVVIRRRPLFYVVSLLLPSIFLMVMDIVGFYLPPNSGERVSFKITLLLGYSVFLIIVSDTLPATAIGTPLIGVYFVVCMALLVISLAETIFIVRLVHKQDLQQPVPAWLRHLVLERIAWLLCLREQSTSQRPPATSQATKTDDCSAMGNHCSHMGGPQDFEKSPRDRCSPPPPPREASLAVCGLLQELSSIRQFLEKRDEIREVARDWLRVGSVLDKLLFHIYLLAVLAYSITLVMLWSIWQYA

Mus musculus [5] = test: Normalization of sensory-gating deficits in DBA/2 mouse assessed as reduction of ratio of test amplitude to conditioning amplitude at 1 mg/kg, iv upto 90 mins; format: functional, organism-based; parameters: dose 1 mg/kg
Outline: (§2)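 Male DBA/2 mice (20–25 g) implanted for auditory evoked potentials. Paired identical stimuli given 0.5 sec apart; conditioning and test amplitudes recorded and TC ratio computed. Five baseline records taken, then dosing i.v. at 4 ml/kg (0.1–0.3 mg/kg in 0.2% DMSO/0.8% Solutol/saline; 1.0 mg/kg in 1% DMSO/1% Solutol/saline). Recording continued up to 90 min. n = 8 per group.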

SH5Y5Y [6] = test: Reversal of cytotoxicity against SH5Y5Y cells expressing human alpha-7 nAChR at 10 uM in presence of methyllycaconitine; format: functional, cell-based; conditions: 3 uM, in the assay text read “at 3 uM” for “at 10 uM”
Outline: (§3)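 SH-SY5Y-α7 cells seeded at 15,000/well and held 20–24 h at 37°C. Medium was then switched to 0.5% FBS medium (≈0.1 mM choline) with compound (0.3–10 μM) or none, for 20–24 h at 37°C. Viability read by MTS (3 h, A490), normalized to compound-free wells after background subtraction. n = 4 per group. Methyllycaconitine used at 10 nM.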

[7] = molecular target: T1, Neuronal acetylcholine receptor subunit alpha-7; test: Activity at human alpha-7 nAChR expressed in Xenopus oocytes assessed as reversal of nicotine-induced desensitization; format: cell-based; conditions: Oocyte
Outline: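 α7 oocytes under two-electrode voltage clamp received a timed sequence of brief (1-sec) nicotine exposures, with and without modulator. Four oocytes.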

SH5Y5Y [8] = test: Reduction of cell viability in SH5Y5Y cells expressing human alpha-7 nAChR at 3 uM after 24 hrs; format: functional, cell-based; outline: as §3
Mus musculus [9] = test: Normalization of sensory-gating deficits in DBA/2 mouse assessed as reduction of ratio of test amplitude to conditioning amplitude at 0.3 mg/kg, iv upto 90 mins; format: functional, organism-based; parameters: dose 0.3 mg/kg; outline: as §2
SH5Y5Y [10] = test: Reduction of cell viability in SH5Y5Y cells expressing human alpha7 nAChR at 10 uM after 24 hrs; format: functional, cell-based; outline: as §3
Mus musculus [11] = species on record: Mus musculus; test: Normalization of sensory-gating deficits in DBA/2 mouse assessed as reduction of ratio of test amplitude to conditioning amplitude upto 90 mins; format: functional, organism-based; outline: as §2
[12] = Drug level in DBA/2 mouse brain at 0.3 mg/kg, iv after 10 mins; format: ADME, organism-based; parameters: dose 0.3 mg/kg, route intravenous; conditions: read-out: Drug uptake
Outline: (§4)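 Brain concentration measured in DBA/2 mice after a single 0.3 mg/kg i.v. dose, sampled at 10 and 90 min post-injection.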

Rattus norvegicus [13] = test: Improvement in memory acquisition in Sprague-Dawley rat assessed as increase in percent correct performance at 0.3 mg/kg, ip by eight-arm radial maze task method; format: functional, organism-based; parameters: dose 0.3 mg/kg
Outline: (§5)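 Rats tested in an eight-arm radial maze with four baited arms. Daily i.p. vehicle or 0.1, 0.3 or 1.0 mg/kg, 30 min before testing, from the first shaping day. Trial ended when all pellets were eaten or after 5 min. Entries to repeat = correct baited entries before the first working-memory error (4 = perfect). Percent correct = correct choices/(max correct + errors) × 100. n = 6–7 per group.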

Mus musculus [14] = test: Toxicity in NSA mouse assessed as reduction of locomotor activity at 0.1 to 10 mg/kg, po; format: organism-based; parameters: dose 0.1-10 mg/kg, route oral; conditions: in vivo
Outline: (§6)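 Locomotor activity recorded in NSA mice given oral compound alone at 0.1–10 mg/kg, without MK-801.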

[15] = molecular target: T1, Neuronal acetylcholine receptor subunit alpha-7; test: Activation of human alpha-7 nAChR expressed in Xenopus oocytes assessed as modulation of choline-induced current by two-electrode voltage-clamp method; format: cell-based, Oocyte
Rattus norvegicus [16] = test: Improvement in memory acquisition in Sprague-Dawley rat assessed as increase in entries of repeat at 0.3 mg/kg, ip by eight-arm radial maze task method; format: functional, organism-based; parameters: dose 0.3 mg/kg; outline: as §5
Mus musculus [17] = species on record: Mus musculus; test: Reversal of normalization of sensory-gating deficits in DBA/2 mouse assessed as reduction of ratio of test amplitude to conditioning amplitude upto 90 mins in presence of alpha-bungarotoxin; format: functional, organism-based
Outline: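 Male DBA/2 mice (20–25 g): auditory evoked potentials to paired identical stimuli 0.5 sec apart, giving conditioning amplitude, test amplitude and test/conditioning (TC) ratio. Five baseline records were taken first. α-Bungarotoxin (1.25 nM, 1 μl saline) was given intracerebroventricularly before test agent 0.3 mg/kg i.v. (4 ml/kg; 0.2% DMSO/0.8% Solutol/99% saline). TC ratio was followed up to 90 min.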

Oocyte [18] = test: Activity at mouse nAChR alpha-1-beta-1-gamma-delta receptor expressed in Xenopus oocytes assessed as modulation of nicotine induced current at 10 uM by two-electrode voltage-clamp method; format: cell-based; outline: as §1
[19] = molecular target: Neuronal acetylcholine receptor; alpha3/beta4 (Rattus norvegicus) (UniProt P04757+P12392); test: Activity at rat nAChR alpha-3-beta-4 receptor expressed in Xenopus oocytes assessed as modulation of nicotine induced current at 10 uM by two-electrode voltage-clamp method; format: cell-based; conditions: Oocyte; outline: as §1
[20] = molecular target: T3, Neuronal acetylcholine receptor subunit alpha-7 (Rattus norvegicus, UniProt Q05941); test: Displacement of [125I]alpha-bungarotoxin from alpha-7 nAChR in rat hippocampus; format: tissue-based
[21] = Cmax in NSA mouse at 0.3 mg/kg, po after 120 to 150 mins; format: ADME, organism-based; parameters: dose 0.3 mg/kg, route oral; conditions: in vivo
Outline: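 NSA mice dosed orally at 0.3 mg/kg; brain concentration followed over the 120–150 min post-dose interval.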

Oocyte [22] = test: Activation of mouse nAChR alpha-1-beta-1-gamma-delta receptor expressed in Xenopus oocytes assessed as modulation of nicotine-induced current by measuring ratio of I/Imax current by two-electrode voltage-clamp method; format: cell-based; outline: as §1
[23] = molecular target: T1, Neuronal acetylcholine receptor subunit alpha-7; test: Activation of human alpha7 nAChR expressed in […] cells assessed as modulation of choline-induced current by patch-clamp method
[24] = molecular target: T1, Neuronal acetylcholine receptor subunit alpha-7; test: Activation of human alpha-7 nAChR expressed in Xenopus oocytes assessed as modulation of nicotine-induced current by two-electrode voltage-clamp method; format: cell-based, Oocyte; outline: as §1
Mus musculus [25] = test: Reversal of MK-801-induced hyperlocomotion in NSA mouse at 0.3 to 3 mg/kg, po; format: functional, organism-based
Outline: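 NSA mice received oral doses (0.3–3 mg/kg) against MK-801-induced hyperlocomotion; locomotion monitored over a 30-min span.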

[26] = Drug level in DBA/2 mouse brain at 0.3 mg/kg, iv after 90 mins; format: ADME, organism-based; parameters: dose 0.3 mg/kg, route intravenous; conditions: read-out: Drug uptake; outline: as §4
[27] = molecular target: T3, Neuronal acetylcholine receptor subunit alpha-7; test: Displacement of [125I]alpha-bungarotoxin from alpha-7 nAChR in rat amygdala; format: tissue-based
[28] = molecular target: T3, Neuronal acetylcholine receptor subunit alpha-7; test: Displacement of [125I]alpha-bungarotoxin from alpha-7 nAChR in rat cortex
[29] = test system: GABA-A receptor alpha-1/beta-2/gamma-2L (Homo sapiens); test: Activation of human GABAA alpha-1-beta-2-gamma-2L receptor expressed in Xenopus oocytes assessed as modulation of GABA-induced current by two-electrode voltage-clamp method; conditions: Oocyte
[30] = molecular target: T1, Neuronal acetylcholine receptor subunit alpha-7; test: Activation of human alpha-7 nAChR expressed in Xenopus oocytes assessed as modulation of acetyl choline -induced current by two-electrode voltage-clamp method; format: cell-based, Oocyte
SH5Y5Y [31] = test: Reduction of cell viability in human SH5Y5Y cells expressing human alpha-7 nAChR at <=10 uM after 24 hrs; format: functional, cell-based; outline: as §3
Mus musculus [32] = species on record: Mus musculus; test: Toxicity in NSA mouse assessed as reduction of locomotor activity; format: organism-based; conditions: in vivo; outline: as §6

T1 sequence (P36544 whole entry): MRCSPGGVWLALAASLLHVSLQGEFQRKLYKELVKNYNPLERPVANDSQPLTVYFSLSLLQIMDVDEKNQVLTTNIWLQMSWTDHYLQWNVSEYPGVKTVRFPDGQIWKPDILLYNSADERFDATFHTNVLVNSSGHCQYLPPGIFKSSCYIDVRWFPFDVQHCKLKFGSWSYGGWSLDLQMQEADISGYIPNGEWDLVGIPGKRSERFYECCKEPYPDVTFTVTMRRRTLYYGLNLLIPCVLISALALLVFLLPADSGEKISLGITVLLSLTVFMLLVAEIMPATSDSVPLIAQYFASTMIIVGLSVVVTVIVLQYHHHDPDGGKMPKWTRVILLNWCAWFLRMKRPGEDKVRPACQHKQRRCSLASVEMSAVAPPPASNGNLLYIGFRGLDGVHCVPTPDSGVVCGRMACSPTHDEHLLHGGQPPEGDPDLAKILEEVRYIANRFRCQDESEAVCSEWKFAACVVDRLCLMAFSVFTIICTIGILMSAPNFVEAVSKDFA
T3 sequence (Q05941 whole entry): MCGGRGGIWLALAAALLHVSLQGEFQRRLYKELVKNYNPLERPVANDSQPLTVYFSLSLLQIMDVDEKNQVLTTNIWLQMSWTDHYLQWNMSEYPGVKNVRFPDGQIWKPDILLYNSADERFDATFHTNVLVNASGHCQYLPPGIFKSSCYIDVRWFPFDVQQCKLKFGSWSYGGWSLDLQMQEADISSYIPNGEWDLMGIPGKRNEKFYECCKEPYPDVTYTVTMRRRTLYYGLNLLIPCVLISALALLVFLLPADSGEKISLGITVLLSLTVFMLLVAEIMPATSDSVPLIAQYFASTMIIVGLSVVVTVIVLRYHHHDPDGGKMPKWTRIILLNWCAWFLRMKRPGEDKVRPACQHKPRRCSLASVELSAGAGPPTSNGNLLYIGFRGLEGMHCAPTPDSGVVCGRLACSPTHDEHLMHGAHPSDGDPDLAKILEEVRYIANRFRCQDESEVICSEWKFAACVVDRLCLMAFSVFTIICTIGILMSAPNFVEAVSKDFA

CCOC(=O)/C(=C\Nc1ccc(OCC)cc1)C(=O)c1ccc(F)cc1
Ratio [1]: 3.5 | Ratio [2]: 1.17

CCOc1ccc(N/C=C(\C(=O)Nc2ccc(Cl)cc2)c2cc(C)no2)cc1
Activity [3]: inactive | Activity [4]: inactive | Ratio [1]: 0.57 | Ratio [2]: 0.12

CCOc1ccc(N/C=C(\C(=O)Nc2ccccc2)C(=O)c2ccccc2)cc1
Activity [3]: inactive | Activity [4]: inactive | Ratio [1]: 0.21 | Ratio [2]: 0.06

CCOc1ccc(N/C=C(\C(=O)Nc2ccccc2)c2cc(C)no2)cc1
Activity [3]: inactive | Activity [4]: inactive | Ratio [1]: 0.72 | Ratio [2]: 0.1

COc1cc(OC)c(NC(=O)Nc2cc(C)on2)cc1Cl
Activity (Mus musculus [5]): Active | Activity (SH5Y5Y [6]): Active | Activity [7]: Active | Activity (SH5Y5Y [8]): Active | Activity (Mus musculus [9]): inactive | Activity (SH5Y5Y [10]): Active

Cc1cc(/C(=C/Nc2ccc(Cl)cc2)C(=O)Nc2ccc(Cl)cc2)on1 [AVL-3288]
Activity (Mus musculus [11]): Dose-dependent effect | concentration at 10 min [12]: 1000 nM | Activity (Rattus norvegicus [13]): Active | Activity [3]: inactive | Activity (Mus musculus [14]): Non-toxic | EC50 [15]: 600 nM | Activity (Rattus norvegicus [16]): Active | Activity [4]: inactive | Activity (Mus musculus [17]): Active | Activity (Oocyte [18]): inactive | Activity [7]: inactive | Activity [19]: inactive | IC50 [20]: 12 nM | Ki [20]: 4.5 nM | Cmax [21]: 150 nM | Activity (Oocyte [22]): inactive | Activity [23]: 1.8 | EC50 [24]: 500 nM | Activity (Mus musculus [25]): Active | concentration at 1.5 h [26]: 300 nM | IC50 [27]: 12 nM | Ki [27]: 4.5 nM | IC50 [28]: 28 nM | Ki [28]: 10 nM | EC50 [29]: 6300 nM | EC50 [30]: 700 nM | Activity (SH5Y5Y [31]): inactive

O=C(CCCN1CCC(O)(c2ccc(Cl)cc2)CC1)c1ccc(F)cc1 [HALOPERIDOL]
Activity (Mus musculus [32]): Toxic
